Screening data as filed in PubChem.
RAM inhibit: yeast RAM network inhibition. S. cerevisiae dse1pr::URA3 reporter, 5-FOA growth OD615, 2 d; analog-sensitive cbk1-as2 kinase mutant strain. inhibition, % at 50 µM. 190,000 tested, 1.8% active;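 active = inhibition above a set limit, 3 SD over mean compound inhibition, cut at about 8.4% in these data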;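 note: 0% = DMSO-only wells with no growth and 100% = 10 µM 1-NA-PP1 full growth; inhibition rescues growth on 5-FOA so higher OD means more RAM inhibition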
WT yeast gro inh: growth inhibition of WT yeast, mitochondrial fusion screen. AID 1362. inhibition, % at 10 µM. mitochondrial fusion phenotypic screen, WT strain. 190,000 tested, 2.1% active; in the data active = inhibition above about 58%; tested in S. cerevisiae
KCC2 mod: KCC2 (human) Cl- transport modulation; KCC2 cells, thallium flux FluoZin-2 fluorescence; 190,000 tested, 2.2% active; B-score of Tl+ flux slope (higher = more flux/activation; lower = inhibition) at 10 µM; AID 1456;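 active = thallium flux slope and its plate-corrected score both differing from the plate sample mean at a set confidence after two filtering rounds, in either direction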;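 note: slope of fluorescence scaled to starting intensity during 10 to 20 s after thallium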
Target sequence (Q9H2X9 whole entry, looked up): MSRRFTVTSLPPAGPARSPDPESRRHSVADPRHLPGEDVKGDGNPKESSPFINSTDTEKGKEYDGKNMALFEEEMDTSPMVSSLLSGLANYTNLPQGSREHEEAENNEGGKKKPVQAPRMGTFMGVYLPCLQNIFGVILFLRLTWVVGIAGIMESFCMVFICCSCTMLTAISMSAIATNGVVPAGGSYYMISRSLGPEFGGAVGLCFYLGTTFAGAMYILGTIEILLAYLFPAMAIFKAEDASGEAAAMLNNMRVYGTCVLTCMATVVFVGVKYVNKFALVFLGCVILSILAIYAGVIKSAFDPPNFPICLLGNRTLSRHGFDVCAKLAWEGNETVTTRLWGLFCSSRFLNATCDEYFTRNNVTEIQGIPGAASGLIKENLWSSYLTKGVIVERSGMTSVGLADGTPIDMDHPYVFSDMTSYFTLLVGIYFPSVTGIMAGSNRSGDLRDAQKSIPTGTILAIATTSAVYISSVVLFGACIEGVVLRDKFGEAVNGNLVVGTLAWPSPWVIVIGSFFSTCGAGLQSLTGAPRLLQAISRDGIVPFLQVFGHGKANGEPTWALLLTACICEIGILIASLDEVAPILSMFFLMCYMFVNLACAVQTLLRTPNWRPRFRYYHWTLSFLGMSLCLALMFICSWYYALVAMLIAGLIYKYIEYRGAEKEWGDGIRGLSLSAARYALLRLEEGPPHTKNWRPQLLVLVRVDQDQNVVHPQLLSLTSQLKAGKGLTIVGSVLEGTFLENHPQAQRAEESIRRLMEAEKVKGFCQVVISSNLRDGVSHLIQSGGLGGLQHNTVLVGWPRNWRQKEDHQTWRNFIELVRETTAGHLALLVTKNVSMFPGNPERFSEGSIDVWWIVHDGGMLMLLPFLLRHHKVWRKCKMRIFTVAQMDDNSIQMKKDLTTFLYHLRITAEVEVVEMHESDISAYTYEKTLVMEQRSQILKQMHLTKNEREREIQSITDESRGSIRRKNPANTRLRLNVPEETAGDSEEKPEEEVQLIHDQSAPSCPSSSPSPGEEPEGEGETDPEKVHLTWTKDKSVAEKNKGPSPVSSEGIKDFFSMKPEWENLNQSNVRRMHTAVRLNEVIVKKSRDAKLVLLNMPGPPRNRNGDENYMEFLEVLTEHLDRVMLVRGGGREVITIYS
BB579 growth dn: yeast BB579 growth reduction in restrictive medium; inhibition, % at 10 µM; S. cerevisiae BB579 growth, OD615, 48 h; 140,000 tested, 0.51% active; AID 804;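 active = inhibition above a set limit, 3 SD over the mean compound inhibition, cut at about 44% in these data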
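System: Saccharomyces cerevisiae DeaD strain BB579, replicative lifespan model yeast. Buffer or medium: restrictive glucose-based CSMM-D medium. Doses: one dose, 10 µM compound with 0.25% DMSO. Timing: 4 h preincubation and 48 h exposure at 30 °C. Detection: turbidity as optical density at 615 nm. Benchmarks: amphotericin B 10 µg/mL, positive.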
Yeast life ext: extends the lifespan of yeast. S. cerevisiae growth with nicotinamide, OD615; deaD strain in restrictive glucose medium. inhibition of the nicotinamide effect, % at 10 µM. 130,000 tested, 0.68% active. AID 775;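 active = inhibition above a set limit, placed 3 SD over the median of all compounds, cut at about 26% in these data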;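 note: 0% = nicotinamide-treated wells and 100% = cells grown without nicotinamide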
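Test system – modified budding yeast, DeaD strain · Compound – single dose 10 µM compound, 0.25% DMSO · Times – culture preincubation 4 h, compound exposure 48 h, both 30 °C · Detection – optical density (absorbance) at 615 nm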
KCC2 secondary: confirmation of human KCC2 transport modulators; normalised thallium flux (F/F0 slope) at 10 µM; shares compounds with KCC2 mod; HEK293-KCC2, thallium flux, FluoZin2 fluorescence; active compounds read high; 3,700 tested, 15% active;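 active = thallium flux slope above the same plate's solvent-only control mean plus 3 SD; inconclusive = the two replicate wells disagree; inactive = no significant difference from solvent-only control wells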
KCC2 bumet counter: thallium flux persisting under bumetanide in KCC2 cells, counter-screen secondary assay; shares compounds with KCC2 mod; HEK293-KCC2 + bumetanide/ouabain, thallium flux FluoZin2; active compounds read high; normalized thallium flux at 10 µM; 3,700 tested, 49% active;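 active = thallium entry rate above the same plate's blocked-transporter control wells by more than 3 SD; inconclusive = the two repeat wells disagree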;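 note: raw slope of fluorescence over initial fluorescence between 10 and 20 s after thallium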
KCC2 sec2: KCC2 (human) modulation, second secondary assay. normalized thallium flux at 10 µM. shares compounds with KCC2 mod. HEK293-KCC2, thallium flux FluoZin2 fluorescence; actives lie on both sides; F/F0 rise rate, 10–20 s post-thallium. 3,700 tested, 23% active;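 active = thallium flux slope more than 3 SD above or below the plate's solvent-only control mean, mostly below; inconclusive = the two repeat wells disagreed; inactive = no significant shift from solvent-only controls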;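 note: raw slope with 0.1% DMSO as baseline and bumetanide as block control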
HEK counter1: acts in parental HEK cells, KCC2 counter-screen | shares compounds with KCC2 mod | HEK293 parental cells, thallium flux FluoZin2, ouabain; baseline-ratio fluorescence slope, 10–20 s after thallium | thallium flux rate (normalised fluorescence) at 10 µM | 3,700 tested, 46% active | AID 1716;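 active = thallium flux rate significantly above the same plate's solvent-only control wells, beyond their mean plus 3 SD; inconclusive = the two replicate wells gave conflicting results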
KCC2 retest ouab: KCC2 (human) modulation, ouabain retest; shares compounds with KCC2 mod; HEK293-KCC2, thallium flux FluoZin2 fluorescence; bidirectional: low = inhibitor, high = activator; raw Tl+ flux slope (below DMSO = inhibition, above = activation) at 10 µM; 3,700 tested, 48% active;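 active = thallium flux slope beyond 3 SD from same-plate DMSO control mean in most replicates, usually higher, sometimes lower; inconclusive = repeat tests gave conflicting results; inactive = no significant difference from controls in most replicates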;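 note: slope of initial-normalized fluorescence between seconds 10 and 20 after thallium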
HEK293 Tl flux2: parental HEK flux effect, counter-screen 2 | AID 1718 | HEK293 parental, thallium flux FluoZin-2 fluorescence slope | 3,700 tested, 33% active | thallium flux slope at 10 µM | shares compounds with KCC2 mod;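 active = thallium flux slope above the same plate's solvent-control mean plus 3 SD in both duplicate wells; inconclusive = duplicate wells that disagreed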;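 note: run without ouabain in cells lacking the KCC2 cotransporter; slope of fluorescence scaled to its starting value between 10 and 20 s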
Starred values were filed as active, the others as inactive. A selection: hits, their analogues and other compounds. The true share with any hit is near 5.5%.

Results for CCOC1(c2ccccc2)OC(=O)c2ccccc21 (stereo not drawn) ?
RAM inhibit: 1.1; WT yeast gro inh: -8.2; KCC2 mod: -1.9; BB579 growth dn: -24.5; Yeast life ext: -0.8

What do the screens show for `COc1ccc(C2CC(C(F)(F)F)n3nc(C(=O)NCCCn4ccnc4)cc3N2)cc1OC` (stereo not drawn)?
RAM inhibit: 0.1; WT yeast gro inh: 5.2; BB579 growth dn: -20.1; Yeast life ext: -4.9

What do the screens show for `Cc1cc(NC(=O)COC(=O)c2cc(S(=O)(=O)N3CCOCC3)ccc2N2CCCCC2)no1`?
RAM inhibit: 0.9; WT yeast gro inh: -3.6; BB579 growth dn: -17.8; Yeast life ext: -1.7

What do the screens show for `COc1cccc(CN2CCN(Cc3ccc(OC)c(OC)c3)CC2CCO)c1` (stereo not drawn)?
RAM inhibit: 1.0; WT yeast gro inh: -0.2; KCC2 mod: 0.873

Results for Cc1nn(-c2ccc(F)cc2)c(C)c1NS(=O)(=O)c1ccc(Cl)cc1 ?
RAM inhibit: 1.5; WT yeast gro inh: 14.6; KCC2 mod: -4.6*; BB579 growth dn: -45.9; Yeast life ext: -12.6; KCC2 secondary: 0.00566; KCC2 bumet counter: 0.00487; KCC2 sec2: 0.0215*; HEK counter1: 0.00676; KCC2 retest ouab: inconclusive; HEK293 Tl flux2: 0.0102

What do the screens show for `Cc1oc(-c2ccccc2Cl)nc1CN1CCCCC1c1cccnc1` (stereo not drawn)?
RAM inhibit: -0.5; WT yeast gro inh: -4.0; KCC2 mod: -0.161

Results for O=C(Nc1nc2ccc(F)cc2s1)c1ccccn1 ?
RAM inhibit: 1.8; WT yeast gro inh: 79.4*; KCC2 mod: 60.4*; KCC2 secondary: 0.00609; KCC2 bumet counter: 0.0965*; KCC2 sec2: 0.0613*; HEK counter1: 0.0563*; KCC2 retest ouab: 0.0761*; HEK293 Tl flux2: 0.0523*

Results for CN(C)S(=O)(=O)c1ccc(C(=O)Nc2ccccc2C(=O)O)cc1 ?
RAM inhibit: 1.7; WT yeast gro inh: -17.2; KCC2 mod: -4.13*; BB579 growth dn: -25.6; Yeast life ext: -4.7; KCC2 secondary: 0.00943; KCC2 bumet counter: 0.00547; KCC2 sec2: 0.0292; HEK counter1: 0.00719; KCC2 retest ouab: 0.022; HEK293 Tl flux2: inconclusive

Results for Cc1nc(N2CCOCC2)c2c3c(sc2n1)CCC3 ?
RAM inhibit: 1.2; WT yeast gro inh: 23.5; KCC2 mod: 13.5*; KCC2 secondary: 0.00985; KCC2 bumet counter: 0.0168*; KCC2 sec2: 0.0334; HEK counter1: 0.0164*; KCC2 retest ouab: 0.0318*; HEK293 Tl flux2: 0.0112*

How did Cc1c(/C=N/NC(=O)c2ccccc2O)c2ccccn2c1C(=O)c1ccc(F)cc1 do in these assays?
RAM inhibit: 4.8; WT yeast gro inh: 0.1; KCC2 mod: -3.76*; BB579 growth dn: -54.8; Yeast life ext: -2.4; KCC2 secondary: 0.0178; KCC2 bumet counter: inconclusive; KCC2 sec2: 0.0299; HEK counter1: 0.0073; KCC2 retest ouab: 0.0142; HEK293 Tl flux2: 0.00996

How did O=C(Nc1cc(C(F)(F)F)ccc1N1CCOCC1)C1Cc2ccccc2CN1C(=O)c1ccco1 (stereo not drawn) do in these assays?
RAM inhibit: 2.7; WT yeast gro inh: 0.3; KCC2 mod: -1.13; BB579 growth dn: -11.2; Yeast life ext: -6.4

How did Cc1nnc(N)s1 do in these assays?
KCC2 mod: 0.677

What do the screens show for `CCN(CC)c1ccc(/C=N/NC(=S)NC)c(O)c1`?
RAM inhibit: 0.0; WT yeast gro inh: 4.0; KCC2 mod: 5.1*; KCC2 secondary: 0.00907; KCC2 bumet counter: 0.0125*; KCC2 sec2: 0.0308; HEK counter1: inconclusive; KCC2 retest ouab: 0.0222; HEK293 Tl flux2: 0.0103

How did Oc1csc(Cc2nc(-c3ccc4ccccc4c3)cs2)n1 do in these assays?
RAM inhibit: 3.2; WT yeast gro inh: 77.4; BB579 growth dn: 1.9; Yeast life ext: -12.2; KCC2 secondary: 0.0157; KCC2 bumet counter: inconclusive; KCC2 sec2: 0.0273; HEK counter1: 0.00734; KCC2 retest ouab: 0.0156; HEK293 Tl flux2: 0.01

Results for Fc1ccc(COc2ccc3ccccc3c2CNc2nn[nH]n2)cc1 ?
RAM inhibit: 3.5; WT yeast gro inh: 0.2; KCC2 mod: -4.58*; KCC2 secondary: 0.00612; KCC2 bumet counter: 0.00465; KCC2 sec2: 0.0207*; HEK counter1: inconclusive; KCC2 retest ouab: 0.00921*; HEK293 Tl flux2: inconclusive

How did O=C(CSc1nc2cc(Cl)ccc2s1)Nc1cccc(S(=O)(=O)N2CCOCC2)c1 do in these assays?
RAM inhibit: 7.5; WT yeast gro inh: 4.2; KCC2 mod: 3.1*; BB579 growth dn: -24.3; Yeast life ext: -0.3; KCC2 secondary: 0.0106; KCC2 bumet counter: 0.0149*; KCC2 sec2: 0.0363; HEK counter1: inconclusive; KCC2 retest ouab: 0.0263*; HEK293 Tl flux2: inconclusive

How did CN1CCN(C(=S)NC(=O)c2ccc(Cl)cc2)CC1 do in these assays?
RAM inhibit: 2.0; WT yeast gro inh: -7.2; KCC2 mod: 13.7*; KCC2 secondary: 0.00664; KCC2 bumet counter: 0.02*; KCC2 sec2: 0.0335; HEK counter1: 0.0176*; KCC2 retest ouab: 0.0286*; HEK293 Tl flux2: 0.0166*

Results for N#C/C(=C(/O)COc1ccc(Cl)cc1)c1nc2ccccc2s1 ?
RAM inhibit: 3.6; WT yeast gro inh: 26.2; KCC2 mod: -3.68*; KCC2 secondary: 0.007; KCC2 bumet counter: inconclusive; KCC2 sec2: 0.0229*; HEK counter1: 0.00772; KCC2 retest ouab: inconclusive; HEK293 Tl flux2: 0.0113

How did Cc1ccc2c(Cl)cc(Cl)c(OCC(=O)Nc3ccc(C)c(S(=O)(=O)N(C)C)c3)c2n1 do in these assays?
RAM inhibit: 4.8; WT yeast gro inh: 5.8; KCC2 mod: 4.59*; BB579 growth dn: -7.7; Yeast life ext: 8.8; KCC2 secondary: 0.00992; KCC2 bumet counter: 0.0168*; KCC2 sec2: 0.0335; HEK counter1: 0.0157*; KCC2 retest ouab: 0.0244*; HEK293 Tl flux2: 0.0121
